# ChEMBL document CHEMBL1122809, “Improved synthesis and antitumor activity of 2-bromo-2'-deoxyadenosine” (1984)
# Experiments:
# L1210 [1] = test: Antitumor activity expressed as life span was determined against inoculated L1210 leukemia cells (1*10e5) in mice by 11.3 mg/kg dosage of compound (qd (x 3), for days 1, 4, 7); assay type: functional, Mus musculus
# In short: (§1)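 Female mice (~18 g, housed six per cage) received L1210 cells intraperitoneally on day 0. Drug was made fresh and injected at 0.01 mL/g; the stated dose is per injection. Controls received the same volume of 0.154 M NaCl. Survival was followed, with deaths assigned to tumour by necropsy or to drug toxicity by set criteria. Life span is given as mean ± SD.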
# L1210 [2] = test: Antitumor activity expressed as life span was determined against inoculated L1210 leukemia cells (1*10e5) in mice by 11.3 mg/kg dosage of compound (qd (x 3), for days 1, 4, 7,10,13,16); assay type: functional, Mus musculus; in short: as §1
# L1210 [3] = test: Antitumor activity expressed as life span was determined against inoculated L1210 leukemia cells (1*10e5) in mice by 22.5 mg/kg dosage of compound (qd (x 3), for days 1, 4, 7,10,13,16); assay type: functional, Mus musculus; in short: as §1
# L1210 [4] = test: Antitumor activity expressed as life span was determined against inoculated L1210 leukemia cells (1*10e5) in mice by 45 mg/kg dosage of compound (qd (x 3), for days 1, 4, 7); assay type: functional, Mus musculus; in short: as §1
# L1210 [5] = test: Antitumor activity expressed as life span was determined against inoculated L1210 leukemia cells (1*10e5) in mice by 5.6 mg/kg dosage of compound (qd (x 3), for days 1,5,9); assay type: functional, Mus musculus; in short: as §1
# L1210 [6] = test: Antitumor activity expressed as life span was determined against inoculated L1210 leukemia cells (1*10e6) in mice by 11.3 mg/kg dosage of compound (qd (x 3), for days 1, 4, 7); assay type: functional, Mus musculus; in short: as §1
# L1210 [7] = test: Antitumor activity expressed as life span was determined against inoculated L1210 leukemia cells (1*10e6) in mice by 110 mg/kg dosage of compound (qd (x 3), for days 1, 4, 7); assay type: functional, Mus musculus; in short: as §1
# L1210 [8] = test: Antitumor activity expressed percentage increase in life span was determined against inoculated L1210 leukemia cells (1*10e5) in mice by 5.6 mg/kg dosage of compound (qd (x 3), for days 1, 4, 7,10,13,16); assay type: functional; details: Mus musculus
# In short: (§2)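 L1210 cells were given intraperitoneally to female mice (~18 g). Freshly prepared drug was injected at 0.01 mL/g, dose per injection, and saline-injected controls were run. The end point was duration of survival. ILS was calculated as percent increase in mean life span over controls. Mice surviving 60 days or more counted as long-term survivors, scored as 60 days.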
# L1210 [9] = test: Antitumor activity expressed percentage increase in life span was determined against inoculated L1210 leukemia cells (1*10e6) in mice by 11.3 mg/kg dosage of compound (qd (x 3), for days 1, 4, 7,10,13,16); assay type: functional; details: Mus musculus; in short: as §2
# L1210 [10] = test: Antitumor activity expressed percentage increase in life span was determined against inoculated L1210 leukemia cells (1*10e6) in mice by 110 mg/kg dosage of compound (qd (x 3), for days 1, 4, 7); assay type: functional; details: Mus musculus; in short: as §2
# L1210 [11] = test: Antitumor activity expressed as life span was determined against inoculated L1210 leukemia cells (1*10e6) in mice by 90 mg/kg dosage of compound (qd (x 3), for days 1- 7); assay type: functional, Mus musculus; in short: as §1
# L1210 [12] = test: Antitumor activity expressed as life span was determined against inoculated L1210 leukemia cells (1*10e6) in mice by 180 mg/kg dosage of compound (qd (x 3), for days 1, 4, 7); assay type: functional, Mus musculus; in short: as §1
# L1210 [13] = test: Antitumor activity expressed as life span was determined against inoculated L1210 leukemia cells (1*10e6) in mice by 22.5 mg/kg dosage of compound (qd (x 3), for days 1, 4, 7); assay type: functional, Mus musculus; in short: as §1
# L1210 [14] = test: Antitumor activity expressed as life span was determined against inoculated L1210 leukemia cells (1*10e6) in mice by 22.5 mg/kg dosage of compound (qd (x 3), for days 1, 4, 7,10,13,16); assay type: functional, Mus musculus; in short: as §1
# L1210 [15] = test: Antitumor activity expressed percentage increase in life span was determined against inoculated L1210 leukemia cells (1*10e5) in mice by 22.5 mg/kg dosage of compound (qd (x 3), for days 1, 4, 7,10,13,16); assay type: functional; details: Mus musculus; in short: as §2
# L1210 [16] = test: Antitumor activity expressed percentage increase in life span was determined against inoculated L1210 leukemia cells (1*10e5) in mice by 45 mg/kg dosage of compound (qd (x 3), for days 1, 4, 7); assay type: functional; details: Mus musculus; in short: as §2
# L1210 [17] = test: Antitumor activity expressed percentage increase in life span was determined against inoculated L1210 leukemia cells (1*10e6) in mice by 180 mg/kg dosage of compound (qd (x 3), for days 1, 4, 7); assay type: functional; details: Mus musculus; in short: as §2
# L1210 [18] = test: Antitumor activity expressed percentage increase in life span was determined against inoculated L1210 leukemia cells (1*10e6) in mice by 45 mg/kg dosage of compound (qd (x 3), for days 1, 4, 7); assay type: functional; details: Mus musculus; in short: as §2
# M5076 = test: Antitumor activity was evaluated by measuring mean life span in tumor (M5076) inoculated mice at 22.5 mg/kg (qd3hx8),days 1,4,7,15,18,21; assay type: functional, Mus musculus
# In short: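 Female mice of about 18 g received subcutaneous M5076 implants like those used for serial passage. Drug was prepared just before use and injected at 0.01 mL/g every 3 h (×8) on days 1, 4, 7, 15, 18 and 21, with the dose stated per injection. Controls received 0.154 M NaCl, and groups held 18 mice. Survival and tumor volume were recorded, and %ILS was derived from mean life span.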
# L1210 [19] = test: Antitumor activity expressed percentage increase in life span was determined against inoculated L1210 leukemia cells (1*10e6) in mice by 5.6 mg/kg dosage of compound (qd (x 3), for days 1, 4, 7); assay type: functional; details: Mus musculus; in short: as §2
# L1210 [20] = test: Antitumor activity expressed percentage increase in life span was determined against inoculated L1210 leukemia cells (1*10e6) in mice by 70 mg/kg dosage of compound (qd (x 3), for days 1-7); assay type: functional; details: Mus musculus
# In short: (§3)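 Female mice of about 18 g (BDF1, DBA/2 or C57Bl/6 stocks used) were inoculated intraperitoneally with 1 × 10^6 L1210 cells. Freshly prepared drug was given once daily from about 24 h after inoculation at 0.01 mL/g, with the dose stated per injection. Controls received 0.154 M NaCl, and groups held 6 mice. %ILS was taken from mean survival, with mice alive at 60 days or more counted as 60 days.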
# L1210 [21] = test: Antitumor activity expressed percentage increase in life span was determined against inoculated L1210 leukemia cells (1*10e6) in mice by 90 mg/kg dosage of compound (qd (x 3), for days 1- 7); assay type: functional; details: Mus musculus; in short: as §3
# L1210 [22] = test: Antitumor activity expressed as life span was determined against inoculated L1210 leukemia cells (1*10e6) in mice by 50 mg/kg dosage of compound (qd (x 3), for days 1- 7); assay type: functional, Mus musculus; in short: as §1
# B16 melanoma (mouse) [23] = test: Antitumor activity expressed percentage increase in life span was determined against inoculated B16 melanoma in mice by 11.3 mg/kg dosage of compound (qd3hx8), for days 1,4,7,10
# B16 melanoma (mouse) [24] = test: Antitumor activity expressed percentage increase in life span was determined against inoculated B16 melanoma in mice by 22.5 mg/kg dosage of compound (qd3hx8), for days 1,4,7,10,13,16
smiles,measurement,setting,value
Nc1nc(Br)nc2c1ncn2[C@H]1C[C@H](O)[C@@H](CO)O1,Life span,L1210 [1],14.33 days
same,Life span,L1210 [2],18.67 days
same,Life span,L1210 [3],20.67 days
same,Life span,L1210 [4],37.92 days
same,Life span,L1210 [5],12.36 days
same,Life span,L1210 [6],12.92 days
same,Life span,L1210 [7],8.17 days
same,ILS at 5.6 mg/kg,L1210 [8],45%
same,ILS at 11.3 mg/kg,L1210 [9],86%
same,ILS at 110 mg/kg,L1210 [10],29%
same,Life span,L1210 [11],4.83 days
same,Life span,L1210 [12],5 days
same,Life span,L1210 [13],15 days
same,Life span,L1210 [14],16.08 days
same,ILS at 22.5 mg/kg,L1210 [15],153%
same,ILS at 45 mg/kg,L1210 [16],417%
same,ILS at 180 mg/kg,L1210 [17],0%
same,ILS at 45 mg/kg,L1210 [18],113%
same,Life span,M5076,43.33 days
same,ILS at 5.6 mg/kg,L1210 [19],75%
same,ILS at 70 mg/kg,L1210 [20],11%
same,ILS at 90 mg/kg,L1210 [21],0%
same,Life span,L1210 [22],9 days
same,ILS at 11.3 mg/kg,B16 melanoma (mouse) [23],66%
same,ILS at 22.5 mg/kg,B16 melanoma (mouse) [24],10%
